Assay type in all cases: functional
Assay [1] concerns Mus musculus. Nature of the assay: Efficacy against Septicemia caused by Staphylococcus aureus in mice by Oral administration. In short, it runs like this: (§1)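 S. aureus Smith ATCC19636, overnight brain-heart infusion culture diluted in 5% mucin, given i.p. (0.5 mL) to male and female CD-1 mice (18-22 g). Single s.c. or oral dose within 10 min of infection, drug in DMSO/0.5% methocel or as suspension. 3-5 dose groups of six mice; ED50 with 95% limits by Spearman-Kärber from day-7 survival.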

For the next assay, the system named is Klebsiella pneumoniae. Nature of the assay: Antibacterial activity tested against Klebsiella pneumoniae (Klebsiella pneumoniae) ATCC 10031. In outline:
(§2)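 MICs (µg/mL) determined by conventional agar dilution against a panel of eight Gram-negative and five Gram-positive reference strains.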

A further assay concerns Shigella. Nature of the assay: Antibacterial activity tested against Shigella enteritidis. In short, it runs like this:
as §2

In assay [2] the test system is Staphylococcus epidermidis. Briefly: Antibacterial activity tested against Staphylococcus epidermidis HCF Berset C. In short, it runs like this:
as §2

Assay [3] relates to Enterococcus faecalis. Nature of the assay: Antibacterial activity tested against Streptococcus faecalis LEP Br. In outline: as §2
Another assay has as its system Providencia stuartii. Briefly: Antibacterial activity tested against Providencia stuartii CNUR 5. In short, it runs like this:
as §2

The test system of assay [4] is Escherichia coli. Nature of the assay: Inhibitory activity against gyrase supercoiling activity from Escherichia coli. In outline:
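Inhibition of DNA gyrase supercoiling activity, by a previously described protocol with slight modifications. IC50 derived by densitometric quantification of the supercoiled DNA peak in an agarose gel.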

The test system of assay [5] is Enterococcus faecalis. Briefly: Antibacterial activity tested against Enterococcus faecalis.
Assay [6] deals with Staphylococcus aureus. Nature of the assay: Antibacterial activity tested against Staphylococcus aureus; Range is 0.004-0.03 ug/mL.
Assay [7] has as its system Staphylococcus aureus. Nature of the assay: Antibacterial activity tested against Staphylococcus aureus Methicillin-and Ciprofloxacin resistants; Range is 0.05-1 ug/mL.
Assay [8] deals with Enterococcus faecium. Nature of the assay: Antibacterial activity tested against Enterococcus faecium; Range is 0.06-1 ug/mL.
The test system of assay [9] is Staphylococcus aureus. Nature of the assay: Antibacterial activity against Staphylococcus aureus MPR 5. In outline: as §2
Assay [10] deals with Streptococcus pneumoniae. Briefly: Antibacterial activity tested against Streptococcus pneumoniae.
Assay [11] relates to Staphylococcus epidermidis. Nature of the assay: Antibacterial activity tested against Staphylococcus epidermidis CPHL A2. In short, it runs like this:
as §2

A short description of assay [12]: Geometric mean of antibacterial activity (Gram -ve bacteria) of the compound. In outline: (§3)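 Geometric means calculated from agar-dilution MICs (µg/mL), taken separately across the five Gram-positive and the eight Gram-negative panel strains.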
Another assay concerns Pseudomonas aeruginosa. Briefly: Antibacterial activity tested against P. ae (Pseudomonas aeruginosa) ATCC 9027. In outline:
as §2

The test system of the next assay is Proteus vulgaris. Briefly: Antibacterial activity tested against Proteus vulgaris CNUR 5. In short, it runs like this: as §2
Another assay relates to Bacteria. Briefly: Geometric mean of antibacterial activity (Gram +ve bacteria) of the compound. In outline:
as §3

The test system of assay [13] is Staphylococcus aureus. Nature of the assay: Antibacterial activity against Staphylococcus aureus ATCC 6538. In short, it runs like this:
as §2

A further assay has as its system Enterobacter cloacae. Briefly: Antibacterial activity tested against Enterobacter cloacae OMNFI 174.
Assay [14] has as its system Escherichia coli. Nature of the assay: Antibacterial activity tested against Escherichia coli ISF 432. In outline: as §2
Assay [15] concerns Mus musculus. Nature of the assay: Efficacy against Septicemia caused by Staphylococcus aureus in mice by subcutaneous administration. The following applies: sc. In outline: as §1
The species named for assay [16] is Mus musculus. Nature of the assay: Minimum inhibitory concentration against Septicemia caused by Staphylococcus aureus in mice.
Assay [17] has as its system Escherichia coli. Briefly: Antibacterial activity tested against Escherichia coli ATCC 8739. In outline: as §2
Assay [18] relates to Staphylococcus aureus. Briefly: Antibacterial activity tested against Staphylococcus aureus Methicillin-and Ciprofloxacin resistants; Range is 1-2 ug/mL.
Assay [19] relates to Enterococcus faecium. Briefly: Antibacterial activity tested against Enterococcus faecium; Range is 0.13-2 ug/mL.
The test system of assay [20] is Streptococcus pneumoniae. Nature of the assay: Antibacterial activity tested against Streptococcus pneumoniae; Range is 1-2 ug/mL.
Assay [21] deals with Staphylococcus aureus. Briefly: Antibacterial activity tested against Staphylococcus aureus; Range is 0.016-0.13 ug/mL.
For assay [22], the system named is Enterococcus faecalis. Briefly: Antibacterial activity tested against Enterococcus faecalis; Range is 0.13-0.25 ug/mL.

The structures appear in SMILES notation. In brackets after ≈: the same amount, converted by molar mass.

This is an account of results in ChEMBL document CHEMBL1129660, “Studies on 6-aminoquinolones: synthesis and antibacterial evaluation of 6-amino-8-methylquinolones” (J Med Chem, 1996).

Usually ED50 stands for the dose that gives a 50% effect, or the effect in half of the subjects. A low value points to greater potency. A word on the MIC: it is the smallest concentration in the dilution series that meets the test's criterion for growth inhibition. Read a low MIC as a more susceptible organism. The IC50 is the point on the concentration scale where inhibition reaches its midpoint. The low end stands for higher potency, the high end for lower potency. As for `Cc1c(N2CCc3ccccc3C2)c(N)cc2c(=O)c(C(=O)O)cn(C3CC3)c12`, the ED50 with Mus musculus [1] came to 5 mg/kg; with Mus musculus [15], 1.3 mg/kg. The MIC was 0.06 mg/L (≈ 0.154 µM) in the assay on Klebsiella pneumoniae; 0.25 mg/L (≈ 0.642 µM) with Shigella; 0.03 mg/L (≈ 0.077 µM) in assay [2]; 0.25 mg/L (≈ 0.642 µM) in the assay on Enterococcus faecalis [3]; 0.06 mg/L (≈ 0.154 µM) in the assay on Providencia stuartii; 0.06 mg/L (≈ 0.154 µM) in the assay with Enterococcus faecalis [5]. The MIC was determined as 0.004 mg/L (≈ 0.0103 µM) against Staphylococcus aureus [6]; 0.05 mg/L (≈ 0.128 µM) against Staphylococcus aureus [7]; 0.06 mg/L (≈ 0.154 µM) against Enterococcus faecium [8]; 0.008 mg/L (≈ 0.0205 µM) against Staphylococcus aureus [9]; 0.13 mg/L (≈ 0.334 µM) against Streptococcus pneumoniae [10]; 0.016 mg/L (≈ 0.0411 µM) in assay [11]. The MIC against Pseudomonas aeruginosa stood at 0.5 mg/L (≈ 1.28 µM); in the assay with Proteus vulgaris, 2 mg/L (≈ 5.14 µM); in the assay on Staphylococcus aureus [13], 0.008 mg/L (≈ 0.0205 µM); against Enterobacter cloacae it was 0.25 mg/L (≈ 0.642 µM); against Escherichia coli [14] it was 0.008 mg/L (≈ 0.0205 µM); in the assay listed under Mus musculus [16] it was 0.016 mg/L (≈ 0.0411 µM). In the assay with Escherichia coli [17], this compound registered an MIC of 0.008 mg/L (≈ 0.0205 µM). In the assay on Escherichia coli [4], this compound registered an IC50 of 3.58 mg/L (≈ 9.19 µM). Moreover, the Geometric mean in assay [12] is given as 0.105; in the assay with Bacteria, 0.024.
Turning to `Cc1c(N2CCC(C)CC2)c(N)cc2c(=O)c(C(=O)O)cn(C3CC3)c12`, the MIC in the assay with Klebsiella pneumoniae stood at 0.03 mg/L (≈ 0.0844 µM); with Shigella it was 0.5 mg/L (≈ 1.41 µM); in [2], 0.125 mg/L (≈ 0.352 µM); with Enterococcus faecalis [3], 0.5 mg/L (≈ 1.41 µM); against Providencia stuartii, 0.5 mg/L (≈ 1.41 µM); in the assay on Staphylococcus aureus [18] it was 1 mg/L (≈ 2.81 µM). For the same compound, the MIC came out at 0.13 mg/L (≈ 0.366 µM) against Enterococcus faecium [19]; 1 mg/L (≈ 2.81 µM) with Streptococcus pneumoniae [20]; 0.06 mg/L (≈ 0.169 µM) against Staphylococcus aureus [9]; 0.125 mg/L (≈ 0.352 µM) in assay [11]; 1 mg/L (≈ 2.81 µM) against Pseudomonas aeruginosa; 8 mg/L (≈ 22.5 µM) against Proteus vulgaris. The MIC against Staphylococcus aureus [21] came to 0.016 mg/L (≈ 0.045 µM); against Enterococcus faecalis [22], 0.13 mg/L (≈ 0.366 µM); with Staphylococcus aureus [13], 0.06 mg/L (≈ 0.169 µM); against Enterobacter cloacae, 0.5 mg/L (≈ 1.41 µM); in the assay on Escherichia coli [14], 0.03 mg/L (≈ 0.0844 µM); in the assay with Escherichia coli [17], 0.03 mg/L (≈ 0.0844 µM). Half-maximal inhibition in the assay with Escherichia coli [4] (IC50) required 5.86 mg/L (≈ 16.5 µM). The Geometric mean in [12] is on record as 0.268; in the assay with Bacteria, 0.122.
For the compound `Cc1c(N2CC3CCC2CC3)c(N)cc2c(=O)c(C(=O)O)cn(C3CC3)c12`, the MIC amounted to 0.03 mg/L (≈ 0.0816 µM) with Klebsiella pneumoniae; 3 mg/L (≈ 8.16 µM) with Shigella; 1 mg/L (≈ 2.72 µM) in [2]; 4 mg/L (≈ 10.9 µM) with Enterococcus faecalis [3]; 1 mg/L (≈ 2.72 µM) against Providencia stuartii; 0.03 mg/L (≈ 0.0816 µM) against Staphylococcus aureus [9]. For the same compound, the MIC in assay [11] was found to be 0.25 mg/L (≈ 0.68 µM); against Pseudomonas aeruginosa it was 16 mg/L (≈ 43.5 µM); with Proteus vulgaris it was 64 mg/L (≈ 174 µM); with Staphylococcus aureus [13] it was 0.03 mg/L (≈ 0.0816 µM); in the assay with Enterobacter cloacae, 4 mg/L (≈ 10.9 µM); in the assay on Escherichia coli [14], 0.3 mg/L (≈ 0.816 µM). Also, the MIC against Escherichia coli [17] turned out to be 4 mg/L (≈ 10.9 µM). Further, the values for the Geometric mean (in assay [12]; in the assay with Bacteria) were 2.141 and 0.246, respectively.
Consider `Cc1c(N2CCc3ccccc3C2)c(F)cc2c(=O)c(C(=O)O)cn(C3CC3)c12`, for which the MIC in the assay with Klebsiella pneumoniae was found to be 0.03 mg/L (≈ 0.0764 µM); in the assay on Shigella, 0.25 mg/L (≈ 0.637 µM); in [2], 0.03 mg/L (≈ 0.0764 µM); with Enterococcus faecalis [3], 0.25 mg/L (≈ 0.637 µM); in the assay on Providencia stuartii, 2 mg/L (≈ 5.1 µM); against Staphylococcus aureus [9] it was 0.03 mg/L (≈ 0.0764 µM). For the same compound, the MIC in [11] was 0.03 mg/L (≈ 0.0764 µM); against Pseudomonas aeruginosa it was 4 mg/L (≈ 10.2 µM); against Proteus vulgaris, 4 mg/L (≈ 10.2 µM); in the assay with Staphylococcus aureus [13], 0.03 mg/L (≈ 0.0764 µM); with Enterobacter cloacae, 4 mg/L (≈ 10.2 µM); in the assay on Escherichia coli [14] it was 0.03 mg/L (≈ 0.0764 µM). Also, inhibition of growth against Escherichia coli [17] (MIC) required 0.06 mg/L (≈ 0.153 µM). The same compound had an IC50 in the assay on Escherichia coli [4] of 3.14 mg/L (≈ 8 µM). Moreover, the Geometric mean stood at 0.451 in assay [12] and 0.046 in the assay on Bacteria.
Take `CN1CCN(c2cc3c(cc2N)c(=O)c(C(=O)O)cn3C2CC2)CC1`: the MIC with Klebsiella pneumoniae came out at 0.03 mg/L (≈ 0.0876 µM); against Shigella, 0.25 mg/L (≈ 0.73 µM); in [2] it was 4 mg/L (≈ 11.7 µM); in the assay on Enterococcus faecalis [3], 32 mg/L (≈ 93.5 µM); in the assay with Providencia stuartii, 8 mg/L (≈ 23.4 µM); against Staphylococcus aureus [9] it was 2 mg/L (≈ 5.84 µM). Besides, the MIC came out at 2 mg/L (≈ 5.84 µM) in [11]; 4 mg/L (≈ 11.7 µM) against Pseudomonas aeruginosa; 64 mg/L (≈ 187 µM) against Proteus vulgaris; 2 mg/L (≈ 5.84 µM) in the assay with Staphylococcus aureus [13]; 0.25 mg/L (≈ 0.73 µM) in the assay with Enterobacter cloacae; 0.03 mg/L (≈ 0.0876 µM) against Escherichia coli [14]. The compound further returned an MIC in the assay on Escherichia coli [17] of 0.25 mg/L (≈ 0.73 µM). The Geometric mean in assay [12] was 0.642; with Bacteria, 4.
